Each block holds one molecule with its values, some of them ahead of it. Active and inactive are the calls of the source. The calls are words filed in the database; no cut-off is given here.
How the values were obtained:
[1] = Metabolic stability in simulated gastric fluid assessed as compound remaining at pH 1.2 after 10 mins by HPLC analysis; assay type: ADME; conditions: read-out: Stability
Procedure, shortened: (§1)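 Compounds incubated at 37 °C in simulated gastric fluid (pH 1.2), simulated intestinal fluid (pH 6.8) or 100% human plasma for up to 180 min. […] Half-life estimated from the decay.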

[2] = Metabolic stability in simulated gastric fluid assessed as compound remaining at pH 1.2 after 60 mins by HPLC analysis; assay type: ADME; conditions: read-out: Stability; procedure, shortened: as §1
[3] = Metabolic stability in simulated gastric fluid assessed as compound remaining at pH 1.2 after 120 mins by HPLC analysis; assay type: ADME; conditions: read-out: Stability; procedure, shortened: as §1
[4] = Metabolic stability in simulated gastric fluid assessed as compound remaining at pH 1.2 after 15 mins by HPLC analysis; assay type: ADME; conditions: read-out: Stability; procedure, shortened: as §1
[5] = Half life in simulated gastric fluid at pH 1.2 by HPLC analysis; assay type: ADME; procedure, shortened: as §1
[6] = Metabolic stability in simulated gastric fluid assessed as compound remaining at pH 1.2 after 180 mins by HPLC analysis; assay type: ADME; conditions: read-out: Stability; procedure, shortened: as §1
[7] = Metabolic stability in simulated gastric fluid assessed as compound remaining at pH 1.2 after 30 mins by HPLC analysis; assay type: ADME; conditions: read-out: Stability; procedure, shortened: as §1
[8] = Metabolic stability in simulated gastric fluid assessed as compound remaining at pH 1.2 measured immediately by HPLC analysis; assay type: ADME; conditions: read-out: Stability; procedure, shortened: as §1
[9] = Metabolic stability in simulated gastric fluid assessed as compound remaining at pH 1.2 after 5 mins by HPLC analysis; assay type: ADME; conditions: read-out: Stability; procedure, shortened: as §1
[10] = Stability of the compound assessed as compound remaining at RT measured immediately; assay type: physicochemical; conditions: read-out: Stability
Procedure, shortened: (§2)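 Solid-state storage stability at room temperature and at 50 °C, followed for up to 1 month (25 days for one compound). Remaining compound measured, along with the amounts of parent drug and salicylic acid generated.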

Rattus norvegicus [11] = assay: Toxicity in rat assessed as gastric lesion and ulcer area at 298.8 mg/kg, po after 5 hrs; assay type: organism-based, Stomach; set-up: dose 298.8 mg/kg, route oral; conditions: in vivo
[12] = Metabolic stability in simulated intestinal fluid assessed as compound remaining at pH 6.8 measured immediately by HPLC analysis; assay type: ADME; conditions: read-out: Stability; procedure, shortened: as §1
[13] = Metabolic stability in simulated intestinal fluid assessed as compound remaining at pH 6.8 after 10 mins by HPLC analysis; assay type: ADME; conditions: read-out: Stability; procedure, shortened: as §1
[14] = Metabolic stability in simulated gastric fluid assessed as compound remaining at pH 1.2 after 20 mins by HPLC analysis; assay type: ADME; conditions: read-out: Stability; procedure, shortened: as §1
[15] = Metabolic stability in simulated intestinal fluid assessed as compound remaining at pH 6.8 after 60 mins by HPLC analysis; assay type: ADME; conditions: read-out: Stability; procedure, shortened: as §1
[16] = Metabolic stability in simulated gastric fluid assessed as compound remaining at pH 1.2 after 40 mins by HPLC analysis; assay type: ADME; conditions: read-out: Stability; procedure, shortened: as §1
[17] = Stability of the compound assessed as compound remaining at 50 degC measured immediately; assay type: physicochemical; conditions: read-out: Stability; procedure, shortened: as §2
[18] = Half life in simulated intestinal fluid at pH 6.8 by HPLC analysis; assay type: ADME; procedure, shortened: as §1
[19] = Stability of the compound assessed as compound remaining at RT after 3 days; assay type: physicochemical; conditions: read-out: Stability
[20] = Stability of the compound assessed as compound remaining at RT after 1 month; assay type: physicochemical; conditions: read-out: Stability; procedure, shortened: as §2
[21] = Stability of the compound assessed as compound remaining at RT after 18 days; assay type: physicochemical; conditions: read-out: Stability
Rattus norvegicus [22] = assay: Antiinflammatory activity in Sprague-Dawley rat assessed as plasma nitrate/nitrite AUC at 14.94 mg/kg, po by Griess assay (reference value: 371.1 uM.h); assay type: functional, organism-based; set-up: dose 14.94 mg/kg
Procedure, shortened: (§3)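 Sprague–Dawley rats given compounds orally, with vehicle-dosed controls. […] Plasma nitrate/nitrite (NOx) measured by the Griess method as an indirect measure of NO released, over 8 h (sampling included 1, 2, 4 and 6 h). Plasma nitrate/nitrite AUC in µM*h.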

[23] = Stability of the compound assessed as compound remaining at 50 degC after 5 days; assay type: physicochemical; conditions: read-out: Stability; procedure, shortened: as §2
[24] = Stability of the compound assessed as compound remaining at 50 degC after 2 days; assay type: physicochemical; conditions: read-out: Stability
Rattus norvegicus [25] = assay: Antiplatelet activity in Sprague-Dawley rat assessed as inhibition of TXB2 formation at 44.82 mg/kg, po od after 7 days by EIA relative to vehicle-treated control; assay type: functional; conditions: 168 h
Procedure, shortened: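 Sprague–Dawley rats dosed orally once daily for 7 days with aspirin 30 mg/kg or prodrug 44.82 mg/kg (equimolar), with vehicle 1 ml/kg as control. Serum TXB2 levels estimated. Inhibition expressed as % reduction versus vehicle.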

[26] = Stability of the compound assessed as compound remaining at 50 degC after 1 month; assay type: physicochemical; conditions: read-out: Stability; procedure, shortened: as §2
Rattus norvegicus [27] = assay: Antiinflammatory activity in Sprague-Dawley rat assessed as plasma nitrate/nitrite at 14.94 mg/kg, po up to 8 hrs; assay type: functional; procedure, shortened: as §3
[28] = Metabolic stability in simulated intestinal fluid assessed as compound remaining at pH 6.8 after 20 mins by HPLC analysis; assay type: ADME; conditions: read-out: Stability; procedure, shortened: as §1
[29] = Half life in human plasma by HPLC analysis; assay type: ADME, cell-free; procedure, shortened: as §1
[30] = AUC in Sprague-Dawley rat at 44.83 mg/kg, po; assay type: ADME, organism-based; set-up: dose 44.83 mg/kg, route oral; conditions: plasma
Procedure, shortened: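 Plasma parent-drug concentration followed over time up to 8 h. AUC in µg*h/mL from the concentration–time profile. Cmax and Tmax taken from the profile.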

[31] = Metabolic stability in simulated intestinal fluid assessed as compound remaining at pH 6.8 after 5 mins by HPLC analysis; assay type: ADME; conditions: read-out: Stability; procedure, shortened: as §1
[32] = Metabolic stability in simulated intestinal fluid assessed as compound remaining at pH 6.8 after 2 mins by HPLC analysis; assay type: ADME; conditions: read-out: Stability; procedure, shortened: as §1
[33] = Metabolic stability in simulated gastric fluid assessed as compound remaining at pH 1.2 after 2 mins by HPLC analysis; assay type: ADME; conditions: read-out: Stability; procedure, shortened: as §1
[34] = Metabolic stability in simulated intestinal fluid assessed as compound remaining at pH 6.8 after 120 mins by HPLC analysis; assay type: ADME; conditions: read-out: Stability; procedure, shortened: as §1
[35] = AUC in Wistar rat at 44.83 mg/kg, po; assay type: ADME, organism-based; set-up: dose 44.83 mg/kg, route oral; conditions: plasma
Procedure, shortened: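 Single oral dosing in Wistar rats to compare […]. Aspirin at 30 mg/kg or the prodrug at 44.83 mg/kg (equimolar to 30 mg/kg aspirin). Plasma aspirin measured over time. AUC in µg*h/mL.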

Rattus norvegicus [36] = assay: Antiinflammatory activity in Sprague-Dawley rat assessed as plasma nitrate/nitrite at 41.60 mg/kg, po after 4 hrs; assay type: functional, organism-based; set-up: dose 41.6 mg/kg; procedure, shortened: as §3
Rattus norvegicus [37] = assay: Toxicity in rat assessed as gastric lesion and ulcer area at 138.67 mg/kg, po after 5 hrs; assay type: organism-based, Stomach; set-up: dose 138.67 mg/kg, route oral; conditions: in vivo
[38] = Stability of the compound assessed as compound remaining at 50 degC after 25 days; assay type: physicochemical; conditions: read-out: Drug metabolism; procedure, shortened: as §2
Rattus norvegicus [39] = assay: Antiinflammatory activity in Sprague-Dawley rat assessed as plasma nitrate/nitrite AUC at 41.60 mg/kg, po by Griess assay (reference value: 371.1 uM.h); assay type: functional, organism-based; set-up: dose 41.6 mg/kg; procedure, shortened: as §3
[40] = Stability of the compound assessed as compound remaining at RT after 25 days; assay type: physicochemical; conditions: read-out: Drug metabolism; procedure, shortened: as §2
Rattus norvegicus [41] = assay: Antiinflammatory activity in Sprague-Dawley rat assessed as plasma nitrate/nitrite at 41.60 mg/kg, po after 6 hrs relative to control; assay type: functional, organism-based; set-up: dose 41.6 mg/kg; procedure, shortened: as §3
Rattus norvegicus [42] = assay: Antiinflammatory activity in Sprague-Dawley rat assessed as plasma nitrate/nitrite at 41.60 mg/kg, po after 1 hr; assay type: functional; conditions: dose 41.6 mg/kg; procedure, shortened: as §3
Rattus norvegicus [43] = assay: Antiinflammatory activity in Sprague-Dawley rat assessed as plasma nitrate/nitrite at 41.60 mg/kg, po after 2 hrs; assay type: functional; conditions: dose 41.6 mg/kg; procedure, shortened: as §3
[44] = Metabolic stability in simulated gastric fluid assessed as chlorambucil level; assay type: ADME, tissue-based, Stomach; conditions: simulated gi fluid

remaining at 0 days [10]: 99.1%
remaining at 10 min [1]: 45%
remaining at 0 min [12]: 100%
remaining at 10 min [13]: 52%
remaining at 20 min [14]: 14%
remaining at 1 h [15]: 4%
remaining at 40 min [16]: 12%
remaining at 0 days [17]: 99.1%
half-life [18]: < 15 min
remaining at 1 h [2]: 0%
remaining at 72 h [19]: 98.9%
remaining at 730.5 h [20]: 98.6%
remaining at 432 h [21]: 99%
half-life [5]: < 10 min
remaining at 120 h [23]: 98.2%
remaining at 48 h [24]: 98.8%
remaining at 730.5 h [26]: 88.3%
remaining at 0 min [8]: 100%
remaining at 5 min [9]: 65%
remaining at 20 min [28]: 32%
half-life [29]: < 5 min
AUC [30]: 89800 ng·h/mL
remaining at 5 min [31]: 82%
remaining at 2 min [32]: 91%
remaining at 2 min [33]: 78%
remaining at 2 h [34]: 0%
AUC [35]: 398000 ng·h/mL
SMILES: CC(=O)Oc1ccccc1C(=O)OC(C)O[N+](=O)[O-] (centres undefined)
Activity (Rattus norvegicus [11]): 1 mm2
AUC (Rattus norvegicus [22]): 1480 µM·h
inhibition in vivo at 44.82 mg/kg (Rattus norvegicus [25]): 72.6%
Activity (Rattus norvegicus [27]): 180 µM

remaining at 0 days [10]: 99.1%
remaining at 10 min [1]: 75%
remaining at 0 days [17]: 99.1%
remaining at 1 h [2]: 0%
remaining at 600 h [38]: 99%
remaining at 0.25 h [4]: 65%
half-life [5]: < 30 min
remaining at 0.5 h [7]: 33%
remaining at 0 min [8]: 100%
remaining at 5 min [9]: 85%
remaining at 600 h [40]: 98.9%
SMILES: COc1ccc2cc([C@H](C)C(=O)OC(C)O[N+](=O)[O-])ccc2c1 (some centres undefined)
Activity (Rattus norvegicus [36]): inactive
Activity (Rattus norvegicus [37]): 39 mm2
AUC (Rattus norvegicus [39]): 687 µM·h
Activity (Rattus norvegicus [41]): inactive
Activity (Rattus norvegicus [42]): 150 µM
Activity (Rattus norvegicus [43]): 120 µM

AUC [30]: 73500 ng·h/mL
SMILES: CCCC(OC(=O)c1ccccc1OC(C)=O)O[N+](=O)[O-] (centres undefined)

The remaining lines, values behind:

SMILES: CCC(OC(=O)[C@@H](C)c1ccc2cc(OC)ccc2c1)O[N+](=O)[O-] (some centres undefined)
remaining at 10 min [1]: 90%
remaining at 1 h [2]: 51%
remaining at 2 h [3]: 39%
remaining at 0.25 h [4]: 74%
half-life [5]: 60 min
remaining at 3 h [6]: 7%
remaining at 0.5 h [7]: 62%
remaining at 0 min [8]: 100%
remaining at 5 min [9]: 94%

SMILES: CC(OC(=O)CCCc1ccc(N(CCCl)CCCl)cc1)O[N+](=O)[O-] (centres undefined)
t1/2 [44]: < 5 min
